Results reported in ChEMBL document CHEMBL1131324 (J Med Chem, 1998).

Experiments:
[1] = target: T1, 5-hydroxytryptamine receptor 1B (Homo sapiens, UniProt P28222); test: Binding affinity for human 5-hydroxytryptamine 1B receptor
[2] = target: T1, 5-hydroxytryptamine receptor 1B; test: Effect of compound on [35S]GTP-gamma-S, radioligand binding CHO cells expressing human 5-hydroxytryptamine 1B receptor; type: functional, cell-based
[3] = target: 5-hydroxytryptamine receptor 1D (Homo sapiens, UniProt P28221); test: Binding affinity for human 5-hydroxytryptamine 1D receptor
[4] = target: 5-hydroxytryptamine receptor 2A (Homo sapiens, UniProt P28223); test: Binding affinity for human 5-hydroxytryptamine 2A receptor
Outline: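 Human cloned receptor expressed in HEK 293 cells; displacement of [³H]ketanserin in 50 mM Tris-HCl (pH 7.7 at 25 °C). Test compound over a concentration range, 30-45 min at 37 °C; filtration with ice-cold buffer wash, bound label by scintillation counting; pKi reported as mean (SEM, n) or individual values where n = 2.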

T1 sequence (P28222 whole entry): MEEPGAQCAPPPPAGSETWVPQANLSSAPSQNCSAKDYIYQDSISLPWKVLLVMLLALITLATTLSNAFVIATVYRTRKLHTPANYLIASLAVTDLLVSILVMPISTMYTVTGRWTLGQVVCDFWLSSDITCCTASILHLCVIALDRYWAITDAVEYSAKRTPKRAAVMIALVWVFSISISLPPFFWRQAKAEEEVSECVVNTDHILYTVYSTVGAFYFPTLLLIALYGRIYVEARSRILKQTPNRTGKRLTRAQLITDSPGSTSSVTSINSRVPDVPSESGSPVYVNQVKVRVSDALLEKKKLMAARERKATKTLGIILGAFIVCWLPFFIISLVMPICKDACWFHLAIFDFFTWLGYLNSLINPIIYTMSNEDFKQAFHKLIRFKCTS
5-hydroxytryptamine receptor 2A, sequence (P28223 whole entry): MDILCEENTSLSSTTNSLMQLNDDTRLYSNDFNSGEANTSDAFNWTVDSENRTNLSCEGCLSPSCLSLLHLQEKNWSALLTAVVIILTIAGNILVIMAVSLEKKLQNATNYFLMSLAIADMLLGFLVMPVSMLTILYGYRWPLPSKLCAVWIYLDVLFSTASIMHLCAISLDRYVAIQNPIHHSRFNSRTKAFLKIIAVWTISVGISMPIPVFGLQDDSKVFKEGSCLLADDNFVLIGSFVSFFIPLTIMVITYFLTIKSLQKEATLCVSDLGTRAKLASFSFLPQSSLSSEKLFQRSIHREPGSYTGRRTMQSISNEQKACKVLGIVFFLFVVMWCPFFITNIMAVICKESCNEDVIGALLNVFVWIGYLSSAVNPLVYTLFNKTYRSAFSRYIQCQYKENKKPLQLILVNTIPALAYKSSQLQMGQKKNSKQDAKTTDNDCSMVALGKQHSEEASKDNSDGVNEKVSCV
5-hydroxytryptamine receptor 1D, sequence (P28221 whole entry): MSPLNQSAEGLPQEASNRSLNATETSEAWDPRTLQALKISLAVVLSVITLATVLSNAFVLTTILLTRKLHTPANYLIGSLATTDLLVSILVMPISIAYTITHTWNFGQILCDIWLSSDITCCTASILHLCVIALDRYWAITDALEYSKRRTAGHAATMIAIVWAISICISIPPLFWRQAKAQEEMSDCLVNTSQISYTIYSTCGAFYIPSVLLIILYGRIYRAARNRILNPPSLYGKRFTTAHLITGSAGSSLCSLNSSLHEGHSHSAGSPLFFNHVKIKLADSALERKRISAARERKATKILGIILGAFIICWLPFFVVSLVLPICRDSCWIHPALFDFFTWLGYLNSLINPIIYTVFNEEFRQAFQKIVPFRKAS

Row | Ki [1] [nM] | [35S]GTPγS binding stimulation [2] [%] | Ki [3] [nM] | Ki [4] [nM] | SMILES
1 | 2.51 | 91 | 20 | 3.98 | Cc1nc(-c2ccc(-c3ccc(C(=O)Nc4ccc5c(c4)N(CCN(C)C)CCO5)cc3)c(C)c2)no1
2 | 3.16 | -44 | 100 | 6.31 | COc1ccc(NC(=O)c2ccc(-c3ccc(-c4noc(C)n4)cc3C)cc2)cc1CCCN(C)C
3 | 12.6 | – | 39.8 | 126 | Cc1cc(C(=O)Nc2ccc(C)c(N3CCN(C)CC3)c2)ccc1Br
4 | – | 139 | 31.6 | – | COc1ccc(NC(=O)c2ccc(-c3ccc(-c4noc(C)n4)cc3C)cc2)cc1OCCN(C)C
5 | 6.31 | – | 12.6 | 200 | COc1ccc(NC(=O)c2ccc(Br)c(C)c2)cc1N1CCN(C)CC1
